Results of several laboratories.
Compare with care: the assays were run in different laboratories.
Matrix: plasma

CNS(=O)(=O)c1ccc(Nc2ncc(C(F)(F)F)c([C@H]3CC[C@@](C)(O)CC3)n2)c(C)c1  clearance (rat; intravenous, 2 mg/kg): 7 mL/min/kg
CCN(CC)Cc1ccc2cc(COC(=O)Nc3ccc(C(=O)NO)cc3)ccc2c1  CL/F (male Sprague-Dawley rat; oral, 10 mg/kg): 20.2 mL/min/kg
CNC(=O)c1cc(Oc2ccc(NC(=O)Nc3ccc(Cl)c(C(F)(F)F)c3)cc2)ccn1  CL/F (male Sprague-Dawley rat; oral, 100 mg/kg, single dose): 96.7 mL/min/kg
C[C@H]1Oc2cc(cnc2N)-c2c(nn(C)c2C#N)CN(C)C(=O)c2ccc(F)cc21  CL/F (male Sprague-Dawley rat; oral, 10 mg/kg, single dose): 66.7 mL/min/kg
CCOc1c([C@H](C)n2nc(C)c3c(N)ncnc32)cc(Cl)c(F)c1[C@@H]1CNC(=O)C1  CL/F (male Sprague-Dawley rat; oral, 2 mg/kg, single dose): 10.3 mL/min/kg
CNS(=O)(=O)c1ccc(Nc2ncc(C(F)(F)F)c(N3CCC[C@](C)(O)C3)n2)c(C)c1  clearance (rat; intravenous, 2 mg/kg): 31 mL/min/kg
[2H]C([2H])([2H])NC(=O)c1cc(Oc2ccc(NC(=O)Nc3ccc(Cl)c(C(F)(F)F)c3)cc2)ccn1  CL/F (rat; oral, 40 mg/kg, single dose): 2.67 mL/min/kg
CC(=O)O[C@@H]1CC[C@@]2(C)[C@@H](CC[C@]3(C)[C@@H]2C(=O)C=C2[C@@H]4[C@@H](C)[C@H](C)CC[C@]4(C)CC[C@]23C)[C@@]1(C)C(=O)O  CL/F (female Wistar rat; oral, 1 mg/kg, single dose): 0.332 mL/min/kg
Cc1nc(Nc2ncc(C(=O)Nc3c(C)cccc3Cl)s2)cc(N2CC[C@H](O)C2)n1  clearance (male Sprague-Dawley rat; intravenous, 1 mg/kg): 6.83 mL/min/kg
Cc1cc(S(=O)(=O)N[C@H]2CC[C@H](CN3CCN(c4cccc(NC5CCC(=O)NC5=O)c4)CC3)CC2)ccc1Nc1ncc(C(F)(F)F)c(N2CCC[C@](C)(O)C2)n1 (some centres unmarked)  clearance (rat; intravenous, 2 mg/kg): 43 mL/min/kg
C=CC(=O)N1CCC([C@@H]2CCNc3c(C(N)=O)c(-c4ccc(Oc5ccccc5)cc4)nn32)CC1  CL/F (Sprague-Dawley rat; oral, 16 mg/kg): 224 mL/min/kg
Cc1cc(S(=O)(=O)NC2CC(N3CCN(CC4CCN(c5cccc6c5n(C)c(=O)n6C5CCC(=O)NC5=O)CC4)CC3)C2)ccc1Nc1ncc(C(F)(F)F)c(N2CCC[C@](C)(O)C2)n1 (some centres unmarked)  clearance (rat; intravenous, 2 mg/kg): 37 mL/min/kg
Cc1nc(Nc2ncc(C(=O)Nc3c(C)cccc3Cl)s2)cc(N2CC[C@@H](N)C2)n1  clearance (male Sprague-Dawley rat; intravenous, 1 mg/kg): 135 mL/min/kg
CC[C@H](C)[C@H](NC(=O)[C@@H]1CCCN1C(=O)CNC(=O)[C@H](Cc1ccccc1)NC(=O)[C@H](CC(N)=O)NC(=O)[C@H](CC(N)=O)NC(=O)[C@H](CO)NC(=O)[C@H](CO)NC(=O)[C@H](Cc1c[nH]cn1)NC(=O)[C@H](CCCNC(=N)N)NC(=O)[C@H](CC(C)C)NC(=O)[C@H](Cc1ccccc1)NC(=O)[C@H](CCC(=O)O)NC(=O)[C@H](C)NC(=O)[C@H](CC(C)C)NC(=O)[C@H](CCCNC(=N)N)NC(=O)[C@H](CCC(N)=O)NC(=O)[C@@H](NC(=O)[C@H](C)NC(=O)[C@@H]1CSSC[C@H](NC(=O)[C@H](CCCCN)NC(=O)CC[C@H](NC(=O)CCCCCCCCCCCCCCCCCCC(=O)O)C(=O)O)C(=O)N[C@@H](CC(N)=O)C(=O)N[C@@H]([C@@H](C)O)C(=O)N[C@@H](C)C(=O)N[C@@H]([C@@H](C)O)C(=O)N1)[C@@H](C)O)C(=O)N[C@@H](CC(C)C)C(=O)N1CCC[C@H]1C(=O)N1CCC[C@H]1C(=O)N[C@H](C(=O)N[C@@H](CC(N)=O)C(=O)N[C@H](C(=O)NCC(=O)N[C@@H](CO)C(=O)N[C@@H](CC(N)=O)C(=O)N[C@H](C(=O)N1CCC[C@H]1C(N)=O)[C@@H](C)O)C(C)C)[C@@H](C)O  CL/F (male Sprague-Dawley rat; subcutaneous, 30 nmol/kg, single dose): 0.112 mL/min/kg
C1=C/COCc2cc(ccc2OCCN2CCCC2)Nc2nccc(n2)-c2cccc(c2)COC/1  CL/F (rat; oral, 36 mg/kg): 11700 mL/h
Cc1cc(S(=O)(=O)N[C@]2(C)C[C@H](N3CCN(CC4CCN(c5ccc6c(c5F)n(C)c(=O)n6C5CCC(=O)NC5=O)CC4)CC3)C2)ccc1Nc1ncc(C(F)(F)F)c(N2CCC[C@](C)(O)C2)n1 (some centres unmarked)  clearance (rat; intravenous, 2 mg/kg): 145 mL/min/kg
CC[C@@H]([C@H](C)O)n1ncn(-c2ccc(N3CCN(c4ccc(OC[C@@H]5CO[C@@](Cn6cncn6)(c6ccc(F)cc6F)C5)cc4)CC3)cc2)c1=O  CL/F (Sprague-Dawley rat; oral, 40 mg/kg): 79 mL/min/kg
